Measured values reported in ChEMBL document CHEMBL2146419, “Effects of polyphenol compounds on influenza A virus replication and definition of their mechanism of action” (Bioorg Med Chem, 2012).

How the values were obtained:
MDCK [1] = test: Cytotoxicity against dog MDCK cells assessed as loss of cell viability incubated for 24 hrs followed by compound wash out measured after 24 hrs by trypan blue exclusion assay; format: cell-based, Canis lupus familiaris
How it was run: (§1)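 Confluent MDCK monolayers plated at 2×10^5/ml were treated after 24 h with compound at 5–40 μg/ml and incubated a further 24 h. Assessed by microscopic examination of morphology, Trypan blue exclusion for viability, and cell counts for multiplication rate.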

MDCK [2] = test: Cytotoxicity against dog MDCK cells assessed as modification of cell multiplication rate incubated for 24 hrs followed by compound wash out measured after 24 hrs by cell counting analysis; format: cell-based, Canis lupus familiaris; how it was run: as §1
MDCK [3] = test: Cytotoxicity against dog MDCK cells assessed as morphological alterations incubated for 24 hrs followed by compound wash out measured after 24 hrs by microscopic analysis; format: cell-based, Canis lupus familiaris; how it was run: as §1
MDCK [4] = test: Cytotoxicity against dog MDCK cells assessed as morphological alterations at 40 ug/mL incubated for 24 hrs followed by compound wash out measured after 24 hrs by microscopic analysis; format: cell-based, Canis lupus familiaris; how it was run: as §1
Influenza A virus = test: Antiviral activity against Influenza virus A/Puerto Rico/8/34 H1N1 infected in dog MDCK cells incubated at 1 hr post-infection measured after 24 hrs by hemagglutininating unit assay; format: functional, organism-based; conditions: A/Puerto Rico/8/1934(H1N1)
How it was run: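 MDCK cells infected with PR8; 1 h after adsorption they were washed, and compound (5–20 μg/ml) or DMSO was added and kept on throughout. Virus released into the supernatant was titrated by HAU assay 24 h p.i. Yield is a percentage of control infected cells given 0.02% DMSO. Means of four experiments, each in duplicate.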

In the case of `O=C(/C=C/c1ccc(O)c(O)c1)c1ccc(O)cc1`, the Activity (MDCK [1]) is reported as “Dose-dependent effect”, the Activity (MDCK [2]) is reported as “Dose-dependent effect” and the Activity (MDCK [3]) is reported as “Dose-dependent effect”.
With `O=C(/C=C/c1ccc(Cl)cc1)c1ccccc1O` the Activity (MDCK [1]) was “Non-toxic”, the Activity (MDCK [2]) was “Non-toxic” and the Activity (MDCK [4]) was “Toxic”. For the same molecule, the Activity (Influenza A virus) was “Dose-dependent effect” and the Activity (MDCK [3]) was “Non-toxic”.
With `O=C(/C=C/c1ccc(O)c(O)c1)c1ccccc1` the Activity (MDCK [1]) was “Dose-dependent effect”, the Activity (MDCK [2]) was “Dose-dependent effect” and the Activity (MDCK [3]) was “Dose-dependent effect”.
`O=C(/C=C/c1ccc(O)cc1)c1cc(O)cc(O)c1` was tested, and the Activity (MDCK [1]) was “Non-toxic”, the Activity (MDCK [2]) was “Non-toxic” and the Activity (MDCK [4]) was “Toxic”. The Activity (Influenza A virus) was “Dose-dependent effect” and the Activity (MDCK [3]) was “Non-toxic”.
`COc1ccc(/C=C/C(=O)c2ccc(O)cc2O)cc1` was tested, and the Activity (MDCK [1]) was “Dose-dependent effect”, the Activity (MDCK [2]) was “Dose-dependent effect” and the Activity (MDCK [3]) was “Dose-dependent effect”.
With `O=C(/C=C/c1cc(O)cc(O)c1)c1ccc(O)cc1` the Activity (MDCK [1]) was “Dose-dependent effect”, the Activity (MDCK [2]) was “Dose-dependent effect” and the Activity (MDCK [3]) was “Dose-dependent effect”.
With `O=C(/C=C/c1ccc(O)c(O)c1)/C=C/c1ccc(O)c(O)c1` the Activity (MDCK [1]) was “Dose-dependent effect”, the Activity (MDCK [2]) was “Dose-dependent effect” and the Activity (MDCK [3]) was “Dose-dependent effect”.
With `Nc1cccc(C(=O)/C=C/c2ccc(O)c(O)c2)c1` the Activity (MDCK [1]) was “Dose-dependent effect”, the Activity (MDCK [2]) was “Dose-dependent effect” and the Activity (MDCK [3]) was “Dose-dependent effect”.
In the case of `O=C(/C=C/c1ccc(O)c(O)c1)c1ccc(O)cc1O` [BUTEIN], the Activity (MDCK [1]) is reported as “Dose-dependent effect”, the Activity (MDCK [2]) is reported as “Dose-dependent effect” and the Activity (MDCK [3]) is reported as “Dose-dependent effect”.
`O=C1/C(=C/c2ccc(O)c(O)c2)CCC/C1=C\c1ccc(O)c(O)c1` was tested, and the Activity (MDCK [1]) was “Dose-dependent effect”, the Activity (MDCK [2]) was “Dose-dependent effect” and the Activity (MDCK [3]) was “Dose-dependent effect”.
With `COc1ccc(C(=O)/C=C/c2ccc(F)cc2)c(O)c1` the Activity (MDCK [1]) was “Dose-dependent effect”, the Activity (MDCK [2]) was “Dose-dependent effect” and the Activity (MDCK [3]) was “Dose-dependent effect”.
With `Cc1ccc(/C=C/C(=O)c2ccc(O)cc2O)cc1` the Activity (MDCK [1]) was “Dose-dependent effect”, the Activity (MDCK [2]) was “Dose-dependent effect” and the Activity (MDCK [3]) was “Dose-dependent effect”.
In the case of `CCCN1C/C(=C\c2ccc(O)c(O)c2)C(=O)/C(=C/c2ccc(O)c(O)c2)C1`, the Activity (MDCK [1]) is reported as “Dose-dependent effect”, the Activity (MDCK [2]) is reported as “Dose-dependent effect” and the Activity (MDCK [3]) is reported as “Dose-dependent effect”.
In the case of `CCOC(=O)C1C/C(=C\c2ccc(O)c(O)c2)C(=O)/C(=C/c2ccc(O)c(O)c2)C1` (stereo unspecified), the Activity (MDCK [1]) is reported as “Dose-dependent effect”, the Activity (MDCK [2]) is reported as “Dose-dependent effect” and the Activity (MDCK [3]) is reported as “Dose-dependent effect”.
